Activity calls are given as the source filed them. The rule behind the calls is not given here.
Experiments:
[1] = Stability in rat plasma after 3 hrs; type: ADME, cell-free; settings: read-out: Stability
Outline: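 Rat plasma incubation for 3 h; stability reported as percent of compound remaining.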

[2] = test system: Mus musculus; assay: Antiarrhythmic activity in calcium chloride-induced mouse arrhythmia model assessed as prolongation of time to conduct cardiac block at 10 pmol/kg, iv relative to control; type: functional, Heart
Outline: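 Mice received an intravenous infusion of CaCl2 after IV test compound. The read-out was time to cardiac conduction block, expressed as percent increase over control. Values are means of at least three experiments with standard deviation.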

[3] = Clearance in CD1 mouse at 1 mg/kg, iv; type: ADME, organism-based; design: dose 1 mg/kg, route intravenous; settings: in vivo
Outline: (§1)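 CD-1 mice were dosed IV at a nominal 1 mg/kg (actual 0.77 mg/kg or 1.6 mg/kg for some compounds) and PO at 5 mg/kg. Parameters were derived from mean drug concentration, N = 3 animals/time point.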

[4] = Volume of distribution at steady state in CD1 mouse at 1 mg/kg, iv; type: ADME, organism-based; design: dose 1 mg/kg, route intravenous; settings: in vivo, read-out: Vdss; outline: as §1
[5] = Inhibition of CYP450; type: ADME
[6] = test system: Mus musculus; assay: Antiarrhythmic activity in calcium chloride-induced mouse arrhythmia model assessed as prolongation of time to conduct cardiac block at 1 to 30 mg/kg, po relative to control; type: functional, organism-based; settings: Heart
Outline: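 Compounds were given orally at 1–30 mg/kg to mice, which then received an intravenous CaCl2 infusion. The read-out was prolongation of time to conduction block versus control.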

[7] = biological target: Voltage-gated inwardly rectifying potassium channel KCNH2 (Homo sapiens, UniProt Q12809); assay: Inhibition of human ERG
[8] = Half life in CD1 mouse at 5 mg/kg, po; type: ADME, organism-based; design: dose 5 mg/kg, route oral; settings: in vivo; outline: as §1
[9] = Metabolic stability in rat liver microsomes assessed as half life; type: ADME, Microsome
[10] = Oral bioavailability in CD1 mouse at 5 mg/kg; type: ADME, organism-based; settings: in vivo; outline: as §1
[11] = AUC in CD1 mouse at 5 mg/kg, po; type: ADME, organism-based; design: dose 5 mg/kg, route oral; settings: plasma; outline: as §1
[12] = Tmax in CD1 mouse at 5 mg/kg, po; type: ADME, organism-based; design: dose 5 mg/kg, route oral; settings: in vivo; outline: as §1
[13] = Half life in CD1 mouse at 1 mg/kg, iv; type: ADME, organism-based; design: dose 1 mg/kg, route intravenous; settings: in vivo; outline: as §1
[14] = Metabolic stability in human liver microsomes assessed as half life; type: ADME, Microsome
[15] = Cmax in CD1 mouse at 5 mg/kg, po; type: ADME, organism-based; design: dose 5 mg/kg, route oral; settings: in vivo; outline: as §1
[16] = Half life in dog at 7.8 mg/kg, po; type: ADME, organism-based, Canis lupus familiaris; design: dose 7.8 mg/kg, route oral; settings: in vivo
Outline: (§2)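 Dogs were dosed IV at 1 mg/kg and PO at 5 mg/kg; one compound was given 2.3 mg/kg IV and 7.8 mg/kg oral. Values are means of at least three animals, or two animals where no SD is given.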

[17] = Volume of distribution at steady state in dog at 2.3 mg/kg, iv; type: ADME, organism-based, Canis lupus familiaris; design: dose 2.3 mg/kg, route intravenous; settings: in vivo, read-out: Vdss; outline: as §2
[18] = Half life in CD1 mouse at 5 mg/kg, po; settings: in vivo
[19] = Cmax in CD1 mouse at 5 mg/kg, po; settings: in vivo
[20] = Half life in CD1 mouse at 1.6 mg/kg, iv; type: ADME, organism-based; design: dose 1.6 mg/kg, route intravenous; settings: in vivo; outline: as §1
[21] = Clearance in dog at 2.3 mg/kg, iv; type: ADME, organism-based, Canis lupus familiaris; design: dose 2.3 mg/kg, route intravenous; settings: in vivo; outline: as §2
[22] = Cmax in dog at 7.8 mg/kg, po; type: ADME, organism-based, Canis lupus familiaris; design: dose 7.8 mg/kg, route oral; settings: in vivo; outline: as §2
[23] = Oral bioavailability in dog at 7.8 mg/kg; type: ADME, organism-based, Canis lupus familiaris; settings: in vivo; outline: as §2
[24] = test system: Mus musculus; assay: Oral bioavailability in CD1 mouse at 1.6 mg/kg; type: ADME, organism-based; settings: in vivo
[25] = test system: Mus musculus; assay: AUC in CD1 mouse at 5 mg/kg, po; settings: in vivo
[26] = Tmax in CD1 mouse at 5 mg/kg, po; settings: in vivo
[27] = AUC in dog at 7.8 mg/kg, po; type: ADME, organism-based, Canis lupus familiaris; design: dose 7.8 mg/kg, route oral; settings: plasma; outline: as §2
[28] = Volume of distribution at steady state in CD1 mouse at 1.6 mg/kg, iv; type: ADME, organism-based; design: dose 1.6 mg/kg, route intravenous; settings: in vivo, read-out: Vdss; outline: as §1
[29] = Tmax in dog at 7.8 mg/kg, po; type: ADME, organism-based, Canis lupus familiaris; design: dose 7.8 mg/kg, route oral; settings: in vivo
[30] = Half life in dog at 2.3 mg/kg, iv; type: ADME, organism-based, Canis lupus familiaris; design: dose 2.3 mg/kg, route intravenous; settings: in vivo; outline: as §2
[31] = test system: Mus musculus; assay: AUC in CD1 mouse at 5 mg/kg, po; settings: in vivo; remark: listed apart in the source
[32] = test system: Canis familiaris; assay: Half life in dog at 1 mg/kg, iv; type: ADME, organism-based, Canis lupus familiaris; design: dose 1 mg/kg, route intravenous; settings: in vivo; outline: as §2
[33] = Oral bioavailability in dog at 5 mg/kg; type: ADME, organism-based, Canis lupus familiaris; settings: in vivo; outline: as §2
[34] = Half life in CD1 mouse at 0.77 mg/kg, po; type: ADME, organism-based; design: dose 0.77 mg/kg, route oral; settings: in vivo
[35] = AUC in dog at 5 mg/kg, po; type: ADME, organism-based, Canis lupus familiaris; design: dose 5 mg/kg, route oral; settings: plasma; outline: as §2
[36] = Tmax in CD1 mouse at 0.77 mg/kg, po; type: ADME, organism-based; design: dose 0.77 mg/kg, route oral; settings: in vivo
[37] = Volume of distribution at steady state in CD1 mouse at 0.77 mg/kg, iv; type: ADME, organism-based; design: dose 0.77 mg/kg, route intravenous; settings: in vivo, read-out: Vdss; outline: as §1
[38] = Cmax in dog at 5 mg/kg, po; type: ADME, organism-based, Canis lupus familiaris; design: dose 5 mg/kg, route oral; settings: in vivo; outline: as §2
[39] = test system: Mus musculus; assay: Oral bioavailability in CD1 mouse at 0.77 mg/kg; type: ADME, organism-based; settings: in vivo
[40] = Cmax in CD1 mouse at 0.77 mg/kg, po; type: ADME, organism-based; design: dose 0.77 mg/kg, route oral; settings: in vivo
[41] = Half life in CD1 mouse at 0.77 mg/kg, iv; type: ADME, organism-based; design: dose 0.77 mg/kg, route intravenous; settings: in vivo; outline: as §1
[42] = Tmax in dog at 5 mg/kg, po; type: ADME, organism-based, Canis lupus familiaris; design: dose 5 mg/kg, route oral; settings: in vivo
[43] = test system: Mus musculus; assay: Antiarrhythmic activity in calcium chloride-induced mouse arrhythmia model assessed as prolongation of time to conduct cardiac block at 20 pmol/kg, iv relative to control; type: functional, Heart
Outline: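 A medium-throughput IV screen in the mouse CaCl2 infusion arrhythmia model (n = 7–11). Time to conduction block was expressed as percent of saline control.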

[44] = Half life in dog at 5 mg/kg, po; type: ADME, organism-based, Canis lupus familiaris; design: dose 5 mg/kg, route oral; settings: in vivo; outline: as §2
[45] = test system: Canis familiaris; assay: Volume of distribution at steady state in dog at 1 mg/kg, iv; type: ADME, organism-based, Canis lupus familiaris; design: dose 1 mg/kg, route intravenous; settings: in vivo; outline: as §2

Voltage-gated inwardly rectifying potassium channel KCNH2, sequence (Q12809 whole entry): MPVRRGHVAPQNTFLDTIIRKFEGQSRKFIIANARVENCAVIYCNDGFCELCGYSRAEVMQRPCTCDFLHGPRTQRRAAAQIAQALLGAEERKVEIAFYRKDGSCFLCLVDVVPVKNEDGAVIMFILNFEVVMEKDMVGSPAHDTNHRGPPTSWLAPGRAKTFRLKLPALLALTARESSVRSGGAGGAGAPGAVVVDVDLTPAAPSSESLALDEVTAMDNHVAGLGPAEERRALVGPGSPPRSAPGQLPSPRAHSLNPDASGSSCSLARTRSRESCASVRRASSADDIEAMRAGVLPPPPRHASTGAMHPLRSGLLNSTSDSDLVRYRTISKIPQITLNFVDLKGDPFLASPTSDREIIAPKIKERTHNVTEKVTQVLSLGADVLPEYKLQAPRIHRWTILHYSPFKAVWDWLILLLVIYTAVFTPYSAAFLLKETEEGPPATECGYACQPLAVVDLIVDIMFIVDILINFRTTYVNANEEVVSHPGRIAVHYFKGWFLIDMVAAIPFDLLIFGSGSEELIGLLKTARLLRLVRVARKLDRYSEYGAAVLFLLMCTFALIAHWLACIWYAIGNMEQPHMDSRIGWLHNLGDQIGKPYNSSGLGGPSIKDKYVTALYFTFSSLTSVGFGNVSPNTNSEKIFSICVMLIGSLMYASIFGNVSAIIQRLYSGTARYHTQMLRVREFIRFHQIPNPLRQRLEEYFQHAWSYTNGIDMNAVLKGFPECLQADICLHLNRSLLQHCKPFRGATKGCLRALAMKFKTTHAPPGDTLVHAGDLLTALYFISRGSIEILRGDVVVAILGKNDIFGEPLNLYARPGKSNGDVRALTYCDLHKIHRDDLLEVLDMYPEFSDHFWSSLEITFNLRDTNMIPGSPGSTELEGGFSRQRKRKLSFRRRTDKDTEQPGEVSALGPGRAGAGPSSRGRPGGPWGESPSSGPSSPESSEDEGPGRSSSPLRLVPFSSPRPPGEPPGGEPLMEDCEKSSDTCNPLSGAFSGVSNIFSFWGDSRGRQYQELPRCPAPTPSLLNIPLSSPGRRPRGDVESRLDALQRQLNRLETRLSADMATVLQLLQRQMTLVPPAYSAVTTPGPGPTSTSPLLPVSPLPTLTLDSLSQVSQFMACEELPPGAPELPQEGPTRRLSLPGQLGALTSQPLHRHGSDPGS

CC(C)(C)OC(=O)NCC(=O)N1C[C@H](NC(=O)c2ccccc2)C[C@H]1C(=O)O
remaining at 3 h [1]: 100%
Activity [2]: 156.2%

CC(C)NC(=O)[C@@H]1C[C@@H](NC(=O)c2ccccc2)CN1C(=O)CN
clearance [3]: 58 mL/min/kg
Vd [4]: 2 L/kg
Activity [5]: Not Active
Activity [6]: Active
Activity [7]: Not Active
half-life [8]: 1.6 h
half-life [9]: > 0.5 h
remaining at 3 h [1]: 100%
bioavailability [10]: 6%
AUC [11]: 90 ng·h/mL
Activity [2]: 162%
Tmax [12]: 0.25 h
half-life [13]: 0.9 h
half-life [14]: > 0.5 h
Cmax [15]: 44 ng/mL

CNCC(=O)N1C[C@H](NC(=O)c2ccccc2)C[C@H]1C(=O)O
remaining at 3 h [1]: 100%
Activity [2]: 120.7%

O=CNCC(=O)N1C[C@H](NC(=O)c2ccccc2)C[C@H]1C(=O)O
half-life [16]: 6.2 h
Vd [17]: 0.4 L/kg
half-life [18]: 1.4 h
Cmax [19]: 89 ng/mL
Activity [5]: Not Active
Activity [6]: Active
half-life [20]: 0.4 h
clearance [21]: 5 mL/min/kg
Activity [7]: Not Active
half-life [9]: > 0.5 h
Cmax [22]: 737 ng/mL
remaining at 3 h [1]: 100%
bioavailability [23]: 13%
F [24]: 2%
AUC [25]: 144 ng·h/mL
Tmax [26]: 0.25 h
AUC [27]: 3820 ng·h/mL
Vd [28]: 0.2 L/kg
Tmax [29]: 1.4 h
half-life [30]: 1.5 h
Activity [2]: 170.4%
half-life [14]: > 0.5 h

COC(=O)[C@@H]1C[C@@H](NC(=O)c2ccccc2)CN1C(=O)CNC(=O)OC(C)(C)C
remaining at 3 h [1]: 0%
Activity [2]: 166.3%

CN(C)CC(=O)N1C[C@H](NC(=O)c2ccccc2)C[C@H]1C(=O)O
remaining at 3 h [1]: 100%
Activity [2]: 118.9%

NCC(=O)N1C[C@H](NC(=O)c2ccccc2)C[C@H]1C(=O)NC1CCOCC1
remaining at 3 h [1]: 81%
Activity [2]: 99.4%

NCC(=O)N1C[C@H](NC(=O)c2ccccc2)C[C@H]1C(=O)O [DANEGAPTIDE]
AUC [31]: 73 ng·h/mL
t1/2 [32]: 6.3 h
bioavailability [33]: 14%
half-life [34]: 1.9 h
AUC [35]: 4790 ng·h/mL
Tmax [36]: 0.5 h
Vd [37]: 2.7 L/kg
Cmax [38]: 799 ng/mL
F [39]: 6%
Cmax [40]: 26 ng/mL
half-life [41]: 1.6 h
remaining at 3 h [1]: 93%
Tmax [42]: 1.1 h
Activity [43]: 149.8%
half-life [44]: 4 h
Activity [2]: 206.6%
Vdss [45]: 8 L/kg

CC(C)[C@@H](C)NC(=O)[C@@H]1C[C@@H](NC(=O)c2ccccc2)CN1C(=O)CN
remaining at 3 h [1]: 89%
Activity [2]: 120.1%

From ChEMBL document CHEMBL1153486, “Discovery of a class of potent gap-junction modifiers as novel antiarrhythmic agents” (Bioorg Med Chem Lett, 2009)
